Screening data as filed in PubChem BioAssay.
WT yeast gro inh – growth inhibition of WT yeast, mitochondrial fusion screen; mitochondrial fusion phenotypic screen, WT strain; inhibition, % at 10 µM; hit rate 2.1% among 190,000; in the data active = inhibition above about 58%; tested in S. cerevisiae
Yeast life ext – yeast lifespan extension | hit rate 0.68% among 130,000 | inhibition of the nicotinamide effect, % at 10 µM | S. cerevisiae growth with nicotinamide, OD615; deaD strain in restrictive glucose medium;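 active = inhibition above a set limit, placed 3 SD over the median of all compounds, cut at about 26% in these data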;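 note: 0% = nicotinamide-treated wells and 100% = cells grown without nicotinamide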
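assay system = DeaD-strain S. cerevisiae | buffer or medium = restrictive glucose medium | reagent = 1.5 mM nicotinamide | compound = 10 µM single point, 0.25% DMSO | incubation = 48 h compound exposure at 30 °C, humidified | signal = OD615 measurement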
Yeast growth inh – chemicals that inhibit yeast BB579 growth in restrictive medium (lifespan-shortening candidates); inhibition, % at 10 µM; hit rate 0.51% among 140,000; S. cerevisiae BB579 growth, OD615, 48 h;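 active = inhibition above a set limit, 3 SD over the mean compound inhibition, cut at about 44% in these data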
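System: Saccharomyces cerevisiae DeaD strain BB579, replicative lifespan model yeast. Buffer or medium: restrictive glucose-based CSMM-D medium. Doses: one dose, 10 µM compound with 0.25% DMSO. Timing: 4 h preincubation and 48 h exposure at 30 °C. Detection: turbidity as optical density at 615 nm. Benchmarks: amphotericin B 10 µg/mL, positive.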
Measles CPE – protection of cells from measles virus. Measles virus-infected cells, CPE protection, absorbance. protection (pct of control), % at 4 µM. hit rate 1.5% among 140,000. AID 841; in the data active = protection mostly above about 24%, no sharp cut-off; inactive = mostly below about 26%
RAM network inh – blocks the yeast RAM network; S. cerevisiae dse1pr::URA3 reporter, 5-FOA growth OD615, 2 d; analog-sensitive cbk1-as2 kinase mutant strain; inhibition, % at 50 µM; hit rate 1.8% among 190,000; AID 868;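 active = inhibition above a set limit, 3 SD over mean compound inhibition, cut at about 8.4% in these data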;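 note: 0% = DMSO-only wells with no growth and 100% = 10 µM 1-NA-PP1 full growth; inhibition rescues growth on 5-FOA so higher OD means more RAM inhibition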
hDAT+cocaine – changed human dopamine transporter uptake under cocaine IC80; Q01959; LLC-PK1 hDAT cells, [14C]-dopamine uptake with cocaine IC80; actives deviate in either direction; B-score at 10 µM; hit rate 1.3% among 110,000;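 active = Z score or B-score, a plate-position-corrected score, falls beyond the plate's 99.7% confidence bounds, in either direction; inactive = both scores lie inside the 99.7% bounds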;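 note: scored against the spread of the other compound wells on the same plate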
Target sequence (Q01959 whole entry, looked up): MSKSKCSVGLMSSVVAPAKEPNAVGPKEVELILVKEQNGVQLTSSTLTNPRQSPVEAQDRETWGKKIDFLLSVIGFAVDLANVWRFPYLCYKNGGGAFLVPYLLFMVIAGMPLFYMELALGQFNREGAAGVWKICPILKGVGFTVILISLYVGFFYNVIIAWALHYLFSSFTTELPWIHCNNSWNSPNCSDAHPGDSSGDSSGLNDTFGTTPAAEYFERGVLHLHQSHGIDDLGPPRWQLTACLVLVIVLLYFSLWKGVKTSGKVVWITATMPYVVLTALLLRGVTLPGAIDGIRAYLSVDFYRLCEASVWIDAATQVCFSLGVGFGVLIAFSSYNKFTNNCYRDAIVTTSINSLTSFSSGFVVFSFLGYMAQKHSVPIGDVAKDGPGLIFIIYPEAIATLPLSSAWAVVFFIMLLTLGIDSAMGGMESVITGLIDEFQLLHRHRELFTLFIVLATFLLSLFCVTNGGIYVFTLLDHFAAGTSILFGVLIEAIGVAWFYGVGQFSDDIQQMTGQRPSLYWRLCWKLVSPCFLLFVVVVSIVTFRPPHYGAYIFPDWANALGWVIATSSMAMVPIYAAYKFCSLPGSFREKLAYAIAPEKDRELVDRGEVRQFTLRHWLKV
Numbers without * were called inactive. An excerpt weighted towards active compounds, which were near 6.1% of everything screened.

S=C(c1ccc(-c2cccc(Cl)c2)o1)N1CCOCC1 was read as WT yeast gro inh 5, Yeast life ext -8, Yeast growth inh -21, Measles CPE 3, RAM network inh 1 and hDAT+cocaine 1.4.
For COCCCNC(=O)c1ccccc1Sc1ccc(NC(C)=O)nc1 the results were WT yeast gro inh -12 and RAM network inh -1.
For O=C(Nc1cccc(Cl)c1)N1CCC(CO)(CCOc2ccccc2)CC1 the results were WT yeast gro inh 22 and RAM network inh 1.
`Cc1cc(C)nc(NC(=O)/C=C/c2ccccc2Cl)c1` gave WT yeast gro inh 64*, Yeast life ext -8, Yeast growth inh -24, Measles CPE 9 and RAM network inh 1.
For Cc1ccc(S(=O)(=O)N2CCCC2C(=O)OCc2ccccc2)cc1 (stereo not given) the results were WT yeast gro inh 1, Yeast life ext 8, Yeast growth inh -10, Measles CPE 14 and RAM network inh 9.4*.
`COCCn1c(C)cc(C(=O)CSc2cc(C)c3ccc(OC)cc3n2)c1C` gave WT yeast gro inh -19, Yeast life ext 6, Yeast growth inh -45, Measles CPE 8 and RAM network inh 5.
Screening CCCCc1nc(NCCN2CCOCC2)c(C#N)c2c1COC(C)(C)C2 returned WT yeast gro inh 23, Yeast life ext -6, Yeast growth inh -37, Measles CPE 6, RAM network inh 0 and hDAT+cocaine 2.6*.
For CSCCC(=O)Nc1nc(-c2ccccn2)cs1 the results were WT yeast gro inh 2 and RAM network inh 2.
Screening Cc1cccc(-n2ncc3c(N4CCCc5ccccc54)ncnc32)c1 returned WT yeast gro inh 71*, Yeast life ext -14, Yeast growth inh -17, Measles CPE 6, RAM network inh 1 and hDAT+cocaine -0.6.
For Cc1nc2sc(C(c3ccc(Br)cc3)N3CC(C)OC(C)C3)c(O)n2n1 (stereo not given) the results were WT yeast gro inh -6, Yeast life ext 1, Yeast growth inh 6, Measles CPE 5, RAM network inh 5 and hDAT+cocaine 2.6*.
c1ccc(-c2nc3nonc3nc2-c2ccccc2)cc1 was read as WT yeast gro inh 47, Yeast life ext -21, Yeast growth inh 70*, Measles CPE 7 and RAM network inh 4.
Cc1nc(N)sc1C(=O)Nc1ccccc1 was read as WT yeast gro inh 4, Yeast life ext -17, Yeast growth inh -37, Measles CPE 35*, RAM network inh 1 and hDAT+cocaine 0.38.
Cc1ccc(NC(=O)CSc2ccccn2)cc1S(=O)(=O)N1CCOCC1 was read as WT yeast gro inh 8 and RAM network inh 2.
CCCN(Cc1nnc(-c2ccccc2Cl)o1)C(=O)c1cc([N+](=O)[O-])cc([N+](=O)[O-])c1 was read as WT yeast gro inh 57 and RAM network inh 7.
Screening CSC1=NC(C(Cl)(Cl)Cl)N=C(c2ccc(C)cc2)N1 (stereo not given) returned WT yeast gro inh -13 and RAM network inh 0.
O=C(OCc1ccc(F)cc1)c1ccc2c(c1)-c1ccccc1C2=O was read as WT yeast gro inh 14, Yeast life ext -15, Yeast growth inh -61, Measles CPE 12, RAM network inh 11* and hDAT+cocaine -0.057.
CC1(C)CC(c2nc(-c3ccc(Br)cc3)cs2)CCS1 (stereo not given) was read as WT yeast gro inh 49, Yeast life ext -3, Yeast growth inh -37, Measles CPE 29 and RAM network inh 8.
CC(NC(=O)/C(C#N)=C/c1ccc(Cl)c([N+](=O)[O-])c1)c1ccccc1 (stereo not given) was read as WT yeast gro inh 76, Yeast life ext 5, Yeast growth inh 46*, Measles CPE -1 and RAM network inh 4.
Screening O=C(NC(=S)NNC(=O)c1ccc(Cl)cc1Cl)c1cccnc1 returned WT yeast gro inh -7, Yeast life ext 44*, Yeast growth inh -6, Measles CPE 12 and RAM network inh -1.
CN1C2CCC1/C(=C\c1ccccc1F)C(=O)/C2=C/c1ccccc1F was read as WT yeast gro inh -16, Yeast life ext -3, Yeast growth inh 9, Measles CPE 32 and RAM network inh 0.
`C#CCNC(=O)C1=C[C@@H](C2CCCCC2)C[C@@H](OCCCCO)O1` gave WT yeast gro inh -22, RAM network inh 2 and hDAT+cocaine -0.45.
CCC(C)(C)c1ccc(Oc2ccc(N)cc2)cc1 was read as WT yeast gro inh 89* and RAM network inh 2.
O=C(NCc1cccnc1)c1cccn2c(=O)c3sccc3nc12 was read as WT yeast gro inh 0, Yeast life ext -13, Yeast growth inh -27, Measles CPE 27, RAM network inh 0 and hDAT+cocaine 1.1.
`Cc1nc(C)n(CC(=O)N2CCCC(C(=O)c3cccc4ccccc34)C2)n1` (stereo not given) gave WT yeast gro inh 2 and RAM network inh -1.
CC(C)c1ccccc1NC(=O)COC(=O)CCN1C(=O)/C(=C\C=C\c2ccccc2)SC1=S was read as WT yeast gro inh -12, Yeast life ext 7, Yeast growth inh -39, Measles CPE 9 and RAM network inh 2.
`Clc1ccc(SCc2cn3ccccc3n2)cc1` gave WT yeast gro inh 52 and RAM network inh 1.
`Cc1cc(=O)n2[nH]c(NCc3c(F)cccc3Cl)nc2n1` gave WT yeast gro inh -8 and RAM network inh 1.
Screening CC1=NOC(=O)/C1=C\c1ccc(-c2ccccc2Br)o1 returned WT yeast gro inh 72* and RAM network inh 3.
`Cc1ccc(-n2cnc3cc(NCc4cccs4)ccc32)cc1` gave WT yeast gro inh 34, Yeast life ext -21, Yeast growth inh 50*, Measles CPE 1, RAM network inh 1 and hDAT+cocaine 0.63.
Cc1nc(CC(=O)c2ccc(O)cc2O)cs1 was read as WT yeast gro inh 0, Yeast life ext -7, Yeast growth inh -8, Measles CPE 7, RAM network inh 0 and hDAT+cocaine -1.3.
`CCCCn1c(SCC(=O)N2CCCCC2)nc2cc(S(N)(=O)=O)ccc21` gave WT yeast gro inh -5, Yeast life ext -8, Yeast growth inh -23, Measles CPE 2, RAM network inh 5 and hDAT+cocaine -1.5.
For CSc1ccccc1NC(=S)Nc1cccc(C(F)(F)F)c1 the results were WT yeast gro inh 12, Yeast life ext -9, Yeast growth inh -46, Measles CPE 2, RAM network inh 4 and hDAT+cocaine -0.57.
For O=C(NNC1CC(=O)N(c2ccc(Cl)cc2)C1=O)c1ccco1 (stereo not given) the results were WT yeast gro inh -8 and RAM network inh 0.
